Here are results for 33 compounds from ChEMBL document CHEMBL1140754, “Synthesis and insecticidal evaluation of novel N'-tert-butyl-N'-substitutedbenzoyl-N-5-chloro-6-chromanecarbohydrazide derivatives” (2008).

SMILES strings stand for the structures. Values after ≈ are worked out from the molar mass of the structure shown.

The subject of this test is Mythimna separata. The test can be described thus: Larvicidal activity against Oriental armyworm. The class given is functional. The procedure, abridged: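 Oriental armyworm (Mythimna separata) larvae dosed by foliar application. Each treatment run in triplicate. LC50 derived by Probit analysis. Reference insecticides were tested under the same conditions.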
A word on the LC50: it is the concentration that kills 50% of the test population. Read a high LC50 as lower toxicity. Compound `CC(C)(C)N(NC(=O)c1ccc2c(c1Cl)CCCO2)C(=O)c1ccc(Cl)cc1` yielded an LC50 of 4.06 µg/mL (≈ 9.64 µM). The result for `CC(C)(C)N(NC(=O)c1ccc2c(c1Cl)CCCO2)C(=O)c1ccc(Cl)cc1Cl` reads 4.11 µg/mL (≈ 9.02 µM). With `CC(C)(C)N(NC(=O)c1ccc2c(c1Cl)CCCO2)C(=O)c1cc(Cl)cc(Cl)c1` the figure was 4.11 µg/mL (≈ 9.02 µM); with `CC(C)(C)N(NC(=O)c1ccc2c(c1Cl)CCCO2)C(=O)c1c(Cl)cc(Cl)cc1Cl`, more than 500 µg/mL. The result for `CC(C)(C)N(NC(=O)c1ccc2c(c1Cl)CCCO2)C(=O)c1c(Cl)cc(C(F)(F)F)cc1Cl` reads more than 500 µg/mL; that for `CC(C)(C)N(NC(=O)c1ccc2c(c1Cl)CCCO2)C(=O)c1ccccc1F`, 4.75 µg/mL (≈ 11.7 µM). With `CC(C)(C)N(NC(=O)c1ccc2c(c1Cl)CCCO2)C(=O)c1ccccc1[N+](=O)[O-]`, the LC50 was 6.54 µg/mL (≈ 15.1 µM). With `CC(C)(C)N(NC(=O)c1ccc2c(c1Cl)CCCO2)C(=O)c1ccc([N+](=O)[O-])cc1` the figure was 29.7 µg/mL (≈ 68.8 µM); with `CC(C)(C)N(NC(=O)c1ccc2c(c1Cl)CCCO2)C(=O)c1ccc(F)cc1F`, 5.69 µg/mL (≈ 13.5 µM); with `CC(C)(C)N(NC(=O)c1ccc2c(c1Cl)CCCO2)C(=O)c1cccc(I)c1`, 30.2 µg/mL (≈ 58.9 µM). With `COc1ccc(C(=O)N(NC(=O)c2ccc3c(c2Cl)CCCO3)C(C)(C)C)cc1` the figure was 25.1 µg/mL (≈ 60.1 µM); with `COc1ccc(C(=O)N(NC(=O)c2ccc3c(c2Cl)CCCO3)C(C)(C)C)cc1OC`, 19.8 µg/mL (≈ 44.2 µM). With `COc1cc(C(=O)N(NC(=O)c2ccc3c(c2Cl)CCCO3)C(C)(C)C)cc(OC)c1OC` the figure was 42.7 µg/mL (≈ 89.4 µM); with `CCOc1ccc(C(=O)N(NC(=O)c2ccc3c(c2Cl)CCCO3)C(C)(C)C)cc1`, 215 µg/mL (≈ 500 µM).

With `CC(C)(C)N(NC(=O)c1ccc2c(c1Cl)CCCO2)C(=O)c1cccc(Cl)c1`, the LC50 is 5.98 µg/mL (≈ 14.2 µM). The result for `Cc1cc(C)cc(C(=O)N(NC(=O)c2ccc3c(c2C)OCCO3)C(C)(C)C)c1` reads 1.4 µg/mL (≈ 3.53 µM); that for `CC(C)(C)N(NC(=O)c1ccc2c(c1Cl)CCCO2)C(=O)c1ccccc1`, 5 µg/mL (≈ 12.9 µM). The result for `Cc1ccccc1C(=O)N(NC(=O)c1ccc2c(c1Cl)CCCO2)C(C)(C)C` reads 31.3 µg/mL (≈ 78.1 µM); that for `Cc1cccc(C(=O)N(NC(=O)c2ccc3c(c2Cl)CCCO3)C(C)(C)C)c1`, 2.78 µg/mL (≈ 6.93 µM); that for `Cc1ccc(C(=O)N(NC(=O)c2ccc3c(c2Cl)CCCO3)C(C)(C)C)c(C)c1`, 6.14 µg/mL (≈ 14.8 µM). With `COc1cccc(C(=O)N(NC(=O)c2ccc3c(c2Cl)CCCO3)C(C)(C)C)c1` the figure was 11.4 µg/mL (≈ 27.3 µM); with `CC(C)(C)N(NC(=O)c1ccc2c(c1Cl)CCCO2)C(=O)c1ccc([N+](=O)[O-])cc1Cl`, 8.47 µg/mL (≈ 18.2 µM); with `Cc1cc(C)c(C(=O)N(NC(=O)c2ccc3c(c2Cl)CCCO3)C(C)(C)C)c(C)c1`, more than 500 µg/mL. `COc1ccccc1C(=O)N(NC(=O)c1ccc2c(c1Cl)CCCO2)C(C)(C)C` registered an LC50 of 10.1 µg/mL (≈ 24.2 µM).

`CC(C)(C)N(NC(=O)c1ccc2c(c1Cl)CCCO2)C(=O)c1cccc([N+](=O)[O-])c1`: the LC50 is 399 µg/mL (≈ 924 µM). `Cc1cc(C)cc(C(=O)N(NC(=O)c2ccc3c(c2Cl)OCCO3)C(C)(C)C)c1` gave an LC50 of 1.4 µg/mL (≈ 3.36 µM).

With `Cc1ccc(C(=O)N(NC(=O)c2ccc3c(c2Cl)CCCO3)C(C)(C)C)cc1`, the LC50 was 5.57 µg/mL (≈ 13.9 µM). In turn, `CC(C)(C)N(NC(=O)c1ccc2c(c1Cl)CCCO2)C(=O)c1ccc(I)cc1` gave an LC50 of 43.5 µg/mL (≈ 84.9 µM). For `CC(C)(C)N(NC(=O)c1ccc2c(c1Cl)CCCO2)C(=O)c1ccccc1Cl`, the LC50 was 10.8 µg/mL (≈ 25.5 µM). The compound `CC(C)(C)N(NC(=O)c1ccc2c(c1Cl)CCCO2)C(=O)c1ccc(Cl)cc1[N+](=O)[O-]` had a 50% lethal concentration (LC50) of 2.73 µg/mL (≈ 5.85 µM).

On to `Cc1cc(C)cc(C(=O)N(NC(=O)c2ccc3c(c2Cl)CCCO3)C(C)(C)C)c1` [N'-TERT-BUTYL-N'-(3,5-DIMETHYLBENZOYL)-N-5-CHLORO-6-CHROMANECARBOHYDRAZIDE], for which the 50% lethal concentration (LC50) was 2.25 µg/mL (≈ 5.42 µM). With `CC(C)(C)N(NC(=O)c1ccccc1)C(=O)c1ccccc1` [RH-5849] the figure was 24.4 µg/mL (≈ 82.3 µM); with `CCc1ccc(C(=O)NN(C(=O)c2cc(C)cc(C)c2)C(C)(C)C)cc1` [TEBUFENOZIDE], 1.59 µg/mL (≈ 4.51 µM).
